Data on two molecules can be found in ChEMBL document CHEMBL5653605, “Reduced VEGF production, angiogenesis, and vascular regrowth contribute to the antitumor properties of dual mTORC1/mTORC2 inhibitors” (Cancer Res, 2011).

Structures are written as SMILES. The source made the active and inactive calls. The calls are words filed in the database; no cut-off is given here.

In data set [1] the test system is OVCAR-5. Kind of data set: Antitumor activity against human OVCAR-5 cells xenografted in nu/nu CD-1 mouse assessed as tumor growth inhibition at 50 mg/kg qd administered for 14 days and measured twice weekly relative to control. It counts as functional. The following applies: OVCAR-5, 336 h, time 14 day, read-out: TGI. An outline of the steps: (§1)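 Xenograft combination study: H292 or Ovar-5 cells implanted s.c. in the right flank of nu/nu CD-1 mice. Ovar-5 cells grown in RPMI with 10% serum and 1% L-glutamine. […] Tumor growth followed, with growth inhibition reported as median TGI over the dosing period.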
A general note: A xenograft is tissue or cells of one species grown in another, often human tumour cells in immunodeficient mice.

Data set [2] has as its target mTORC2 (Homo sapiens, UniProt P42345). The data set is described as follows: Competitive inhibition of mTORC2 immunoprecipitated from human HeLa cells using His-tagged 4E-BP1 as substrate incubated for 30 mins in presence of ATP by chemiluminescence based ELISA. An outline of the steps:
(§2)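 Native mTORC1 or mTORC2 complex immunoprecipitated from HeLa lysates; kinase reaction run at 1 mM ATP.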
(In general: An ELISA detects its analyte on a solid surface through an enzyme-linked reagent.)

In data set [3] the test system is Mus musculus. The data set is described as follows: In vivo inhibition of 4E-BP1 phosphorylation at Ser37/46 residues in nu/nu CD-1 mouse xenografted with human GEO cells at 65 mg/kg administered for 12 days and measured 2 hrs post last dose by Western blot analysis. It counts as functional, organism-based. The following applies: time 290.0 hrs. An outline of the steps: (§3)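 nu/nu CD-1 mice carrying s.c. GEO flank xenografts dosed 65 mg/kg for 12 days; tumors snap-frozen 2, 8, 24 h after dosing, homogenized in Triton X-100/HEPES pH 7.4 lysis buffer with phosphatase inhibitors; phospho and total 4E-BP1 (37/46), Akt (S473), S6 (235/236) quantified by Western blot; n=2.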

Data set [4] has as its system NCI-H292. Kind of data set: Antitumor activity against human NCI-H292 cells xenografted in nu/nu CD-1 mouse assessed as maximal tumor regression at 50 mg/kg qd administered for 21 days in presence of sunitinib and measured twice weekly relative to control. It is filed as functional. As to conditions: time 21 day.
Data set [5] has as its target Ephrin type-A receptor 2 (Homo sapiens, UniProt P29317). Kind of data set: Inhibition of EphA2 phosphorylation (unknown origin) by cell based assay.
Data set [6] deals with mTORC1 (Homo sapiens, UniProt P42345). The data set is described as follows: Competitive inhibition of mTORC1 immunoprecipitated from human HeLa cells using His-tagged 4E-BP1 as substrate incubated for 30 mins in presence of ATP by chemiluminescence based ELISA. A digest of the protocol:
as §2

The subject of data set [7] is Mus musculus. Kind of data set: In vivo inhibition of AKT phosphorylation at Ser473 residues in nu/nu CD-1 mouse xenografted with human GEO cells at 65 mg/kg administered for 12 days and measured 2 to 24 hrs post last dose by Western blot analysis relative to control. As to conditions: time 290-312 hrs.
The target in data set [8] is T1, Serine/threonine-protein kinase mTOR (Homo sapiens, UniProt P42345). Kind of data set: Inhibition of mTOR (unknown origin) assessed as reduction in 4E-BP1 phosphorylation by cell based assay.
In data set [9] the test system is Mus musculus. Kind of data set: In vivo inhibition of S6 phosphorylation at 235/236 residues in nu/nu CD-1 mouse xenografted with human GEO cells at 65 mg/kg administered for 12 days and measured 2 to 24 hrs post last dose by Western blot analysis. It is filed as functional, organism-based. The following applies: time 290-312 hrs. A digest of the protocol: as §3

The test system of data set [10] is OVCAR-5. The data set is described as follows: Antitumor activity against human OVCAR-5 cells xenografted in nu/nu CD-1 mouse assessed as tumor growth inhibition at 50 mg/kg qd administered for 14 days in presence of sunitinib and measured twice weekly relative to control. It counts as functional. As to conditions: OVCAR-5, 336 h, time 14 day, read-out: TGI. A digest of the protocol:
as §1

The target of data set [11] is Vascular endothelial growth factor receptor 2 (Homo sapiens, UniProt P35968). The data set is described as follows: Inhibition of VEGFR2 phosphorylation (unknown origin) by cell based assay.
The subject of data set [12] is GEO. The data set is described as follows: Antitumor activity against human GEO cells xenografted in nu/nu CD-1 mouse assessed as slower tumor growth at 65 mg/kg administered once a day for 12 days and measured twice weekly. It counts as functional, organism-based. The following applies: time 12.0 day.
Data set [13] deals with Eukaryotic translation initiation factor 4E-binding protein 1 (Homo sapiens) (UniProt Q13541). The data set is described as follows: Inhibition of 4E-BP1 phosphorylation at Ser 37/46 residues in serum deprived/insulin stimulated human OVCAR-3 cells harboring PTEN and wild type PI3K preincubated for 2 hrs followed by insulin stimulation and measured immediately by Western blot analysis. It is filed as cell-based. The following applies: dose 0.001-10 µM. In general terms: A western blot detects proteins with antibodies after separation by electrophoresis.
Eukaryotic translation initiation factor 4E-binding protein 1 (Homo sapiens), sequence (Q13541 whole entry): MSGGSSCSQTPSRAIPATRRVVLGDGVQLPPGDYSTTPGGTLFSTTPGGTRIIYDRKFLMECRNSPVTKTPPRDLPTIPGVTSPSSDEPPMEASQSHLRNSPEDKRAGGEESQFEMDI

Data set [14] is described as follows: Drug concentration in nu/nu CD-1 mouse plasma xenografted with human GEO cells at 65 mg/kg administered for 12 days and measured 2 hrs post last dose. It is filed as ADME, organism-based. An outline of the steps:
(§4)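 nu/nu CD-1 mice bearing s.c. right-flank GEO xenografts dosed at 65 mg/kg for 12 days; plasma drug level sampled at 2 or 8 h after last dose; median reported.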

In data set [15] the target is Epidermal growth factor receptor (Homo sapiens, UniProt P00533). The data set is described as follows: Inhibition of EGFR phosphorylation (unknown origin) by cell based assay.
Epidermal growth factor receptor, sequence (P00533 whole entry): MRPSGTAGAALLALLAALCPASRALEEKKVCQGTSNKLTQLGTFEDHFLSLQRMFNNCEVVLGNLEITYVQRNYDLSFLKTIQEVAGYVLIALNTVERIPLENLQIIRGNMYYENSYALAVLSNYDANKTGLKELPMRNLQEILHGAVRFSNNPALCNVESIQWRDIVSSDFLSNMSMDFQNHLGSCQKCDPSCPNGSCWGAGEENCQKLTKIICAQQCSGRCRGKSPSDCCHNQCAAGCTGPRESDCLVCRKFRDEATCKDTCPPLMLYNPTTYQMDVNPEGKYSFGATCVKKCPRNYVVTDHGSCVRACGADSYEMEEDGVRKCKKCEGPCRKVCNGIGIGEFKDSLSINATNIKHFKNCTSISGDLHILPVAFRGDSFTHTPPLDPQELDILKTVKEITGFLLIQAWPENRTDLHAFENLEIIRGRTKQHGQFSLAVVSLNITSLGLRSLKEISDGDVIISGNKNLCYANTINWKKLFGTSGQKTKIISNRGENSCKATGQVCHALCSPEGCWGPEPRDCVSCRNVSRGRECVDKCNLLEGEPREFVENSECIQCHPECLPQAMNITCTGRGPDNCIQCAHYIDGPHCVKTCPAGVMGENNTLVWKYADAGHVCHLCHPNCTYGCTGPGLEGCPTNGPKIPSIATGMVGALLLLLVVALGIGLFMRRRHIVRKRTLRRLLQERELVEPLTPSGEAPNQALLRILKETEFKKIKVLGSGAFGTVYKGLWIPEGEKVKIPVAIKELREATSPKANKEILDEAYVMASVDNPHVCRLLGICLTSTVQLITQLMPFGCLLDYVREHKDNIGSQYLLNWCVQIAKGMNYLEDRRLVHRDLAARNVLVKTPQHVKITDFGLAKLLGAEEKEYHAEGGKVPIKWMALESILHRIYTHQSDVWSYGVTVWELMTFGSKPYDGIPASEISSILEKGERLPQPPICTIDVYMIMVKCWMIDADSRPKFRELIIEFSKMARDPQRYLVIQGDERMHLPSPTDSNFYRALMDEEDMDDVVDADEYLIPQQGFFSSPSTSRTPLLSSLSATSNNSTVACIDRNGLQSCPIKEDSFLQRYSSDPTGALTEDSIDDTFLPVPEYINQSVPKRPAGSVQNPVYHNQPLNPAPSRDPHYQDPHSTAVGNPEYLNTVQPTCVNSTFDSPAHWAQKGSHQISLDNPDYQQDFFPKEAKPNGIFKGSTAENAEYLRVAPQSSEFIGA
A short description of data set [16]: Drug concentration in nu/nu CD-1 mouse plasma xenografted with human GEO cells at 65 mg/kg administered for 12 days and measured 8 hrs post last dose. It is filed as ADME, organism-based. A digest of the protocol:
as §4

Data set [17] is described as follows: Inhibition of MAPK (unknown origin) signaling axis assessed as reduction in phosphorylated ERK1/2 level by cell based assay. As to conditions: Homo sapiens.
Data set [18] concerns the target Proline-rich AKT1 substrate 1 (Homo sapiens) (UniProt Q96B36). The data set is described as follows: Inhibition of PRAS40 phosphorylation at Ser 246 residue in serum deprived/insulin stimulated human OVCAR-3 cells harboring PTEN and wild type PI3K preincubated for 2 hrs followed by insulin stimulation and measured immediately by Western blot analysis. As to conditions: dose 0.001-10 µM. It counts as cell-based.

The test system of data set [19] is NCI-H292. Kind of data set: Antitumor activity against human NCI-H292 cells xenografted in nu/nu CD-1 mouse assessed as tumor growth inhibition at 50 mg/kg qd administered for 21 days and measured twice weekly relative to control. As to conditions: NCI-H292, 504 h, time 21 day, read-out: TGI. It counts as functional. A digest of the protocol:
as §1

Data set [20] concerns OVCAR-3. Kind of data set: Inhibition of S6K phosphorylation at 235/236 residues in serum deprived/insulin stimulated human OVCAR-3 cells harboring PTEN and wild type PI3K at 0.001 to 10 uM preincubated for 2 hrs followed by insulin stimulation and measured immediately by Western blot analysis. It is filed as cell-based. The following applies: dose 0.001-10 µM.
Data set [21] deals with Phosphatidylinositol 4,5-bisphosphate 3-kinase catalytic subunit beta isoform (Homo sapiens, UniProt P42338). Kind of data set: Inhibition of PI3Kbeta (unknown origin) in presence of ATP by HTRF assay. A digest of the protocol: (§5)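 PI3K activity by HTRF assay at […] ATP.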
Phosphatidylinositol 4,5-bisphosphate 3-kinase catalytic subunit beta isoform, sequence (P42338 whole entry, canonical isoform): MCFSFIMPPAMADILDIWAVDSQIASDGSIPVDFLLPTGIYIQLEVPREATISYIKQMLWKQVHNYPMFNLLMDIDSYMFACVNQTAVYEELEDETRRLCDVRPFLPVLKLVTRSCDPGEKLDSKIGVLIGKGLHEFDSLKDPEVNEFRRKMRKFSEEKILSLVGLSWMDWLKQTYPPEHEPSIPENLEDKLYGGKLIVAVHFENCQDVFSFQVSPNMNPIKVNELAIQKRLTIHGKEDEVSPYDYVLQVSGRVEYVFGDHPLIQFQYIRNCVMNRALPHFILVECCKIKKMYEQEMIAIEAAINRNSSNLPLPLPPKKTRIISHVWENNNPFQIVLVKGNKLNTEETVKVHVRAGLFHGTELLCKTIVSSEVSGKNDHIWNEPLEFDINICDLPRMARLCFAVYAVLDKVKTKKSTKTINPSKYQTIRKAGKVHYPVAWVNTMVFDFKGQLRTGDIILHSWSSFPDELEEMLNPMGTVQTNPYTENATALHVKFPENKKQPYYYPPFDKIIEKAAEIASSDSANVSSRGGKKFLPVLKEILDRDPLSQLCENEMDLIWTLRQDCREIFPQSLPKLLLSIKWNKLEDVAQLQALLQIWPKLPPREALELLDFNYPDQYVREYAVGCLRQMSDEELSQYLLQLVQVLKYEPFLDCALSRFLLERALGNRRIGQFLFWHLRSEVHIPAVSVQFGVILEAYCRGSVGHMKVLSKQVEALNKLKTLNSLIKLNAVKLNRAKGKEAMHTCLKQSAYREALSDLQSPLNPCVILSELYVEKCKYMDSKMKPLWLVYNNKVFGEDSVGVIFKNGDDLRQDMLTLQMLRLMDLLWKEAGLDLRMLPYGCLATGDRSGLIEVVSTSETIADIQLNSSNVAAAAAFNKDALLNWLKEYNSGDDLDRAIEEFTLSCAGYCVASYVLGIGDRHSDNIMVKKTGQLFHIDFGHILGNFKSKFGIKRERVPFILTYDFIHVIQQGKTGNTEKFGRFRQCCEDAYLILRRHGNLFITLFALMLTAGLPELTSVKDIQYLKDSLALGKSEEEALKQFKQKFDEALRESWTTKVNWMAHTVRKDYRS
The test system of data set [22] is OVCAR-5. Kind of data set: Antitumor activity against human OVCAR-5 cells xenografted in nu/nu CD-1 mouse assessed as maximal tumor regression at 50 mg/kg qd administered for 14 days in presence of sunitinib and measured twice weekly relative to control. It counts as functional. The following applies: time 14 day.
For data set [23], the system named is OVCAR-3. Kind of data set: Inhibition of S6K at […] residues in serum deprived/insulin stimulated human OVCAR-3 cells harboring PTEN and wild type PI3K assessed as inhibition of s6 substrate phosphorylation at […] residue at 0.001 to 10 uM preincubated for 2 hrs followed by insulin stimulation and measured immediately by Western blot analysis. It is filed as cell-based. As to conditions: dose 0.001-10 µM.

The subject of data set [24] is NCI-H292. The data set is described as follows: Antitumor activity against human NCI-H292 cells xenografted in nu/nu CD-1 mouse assessed as tumor growth inhibition at 50 mg/kg qd administered for 21 days in presence of sunitinib and measured twice weekly relative to control. It counts as functional. The following applies: NCI-H292, 504 h, time 21 day, read-out: TGI. A digest of the protocol: as §1

For data set [25], the target named is RAC-alpha serine/threonine-protein kinase (Homo sapiens) (UniProt P31749). The data set is described as follows: Inhibition of AKT phosphorylation at Ser 473 site in serum deprived/insulin stimulated human OVCAR-3 cells harboring PTEN and wild type PI3K preincubated for 2 hrs followed by insulin stimulation and measured immediately by Western blot analysis. It counts as cell-based. The following applies: dose 0.001-10 µM.
RAC-alpha serine/threonine-protein kinase (Homo sapiens), sequence (P31749 whole entry): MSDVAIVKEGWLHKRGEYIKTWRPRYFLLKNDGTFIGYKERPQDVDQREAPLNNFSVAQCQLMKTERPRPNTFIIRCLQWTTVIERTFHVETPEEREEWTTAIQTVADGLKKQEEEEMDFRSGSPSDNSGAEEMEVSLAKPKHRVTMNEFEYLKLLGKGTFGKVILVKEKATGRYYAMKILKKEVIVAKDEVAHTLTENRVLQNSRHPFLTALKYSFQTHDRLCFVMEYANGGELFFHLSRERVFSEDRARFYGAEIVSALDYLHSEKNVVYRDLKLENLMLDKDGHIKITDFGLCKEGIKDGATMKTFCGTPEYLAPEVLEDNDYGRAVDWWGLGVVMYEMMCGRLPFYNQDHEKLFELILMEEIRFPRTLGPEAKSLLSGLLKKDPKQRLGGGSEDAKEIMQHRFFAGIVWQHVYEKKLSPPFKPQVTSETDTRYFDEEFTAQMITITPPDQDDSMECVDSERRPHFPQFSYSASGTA

Data set [26] addresses Proto-oncogene tyrosine-protein kinase Src (Homo sapiens, UniProt P12931). The data set is described as follows: Inhibition of SRC (unknown origin) assessed as reduction in phosphorylated FAK level by cell based assay.
Data set [27] deals with T1, Serine/threonine-protein kinase mTOR. Kind of data set: Inhibition of mTOR (unknown origin).
The target of data set [28] is Phosphatidylinositol 4,5-bisphosphate 3-kinase catalytic subunit gamma isoform (Homo sapiens, UniProt P48736). The data set is described as follows: Inhibition of PI3Kgamma (unknown origin) in presence of ATP by HTRF assay. An outline of the steps:
as §5

Data set [29] has as its system OVCAR-5. The data set is described as follows: Antitumor activity against human OVCAR-5 cells xenografted in nu/nu CD-1 mouse assessed as tumor growth inhibition at 40 mg/kg qd administered for 14 days in presence of OSI-027 and measured twice weekly relative to control. It counts as functional. The following applies: OVCAR-5, 336 h, time 14 day, read-out: TGI. A digest of the protocol:
as §1

For data set [30], the system named is NCI-H292. The data set is described as follows: Antitumor activity against human NCI-H292 cells xenografted in nu/nu CD-1 mouse assessed as tumor growth inhibition at 40 mg/kg qd administered for 21 days and measured twice weekly relative to control. It counts as functional. The following applies: NCI-H292, 504 h, time 21 day, read-out: TGI. An outline of the steps:
as §1

In data set [31] the test system is OVCAR-5. The data set is described as follows: Antitumor activity against human OVCAR-5 cells xenografted in nu/nu CD-1 mouse assessed as maximal tumor regression at 40 mg/kg qd administered for 14 days in presence of OSI-027 and measured twice weekly relative to control. It counts as functional. As to conditions: time 14 day.
Data set [32] relates to NCI-H292. The data set is described as follows: Antitumor activity against human NCI-H292 cells xenografted in nu/nu CD-1 mouse assessed as tumor growth inhibition at 40 mg/kg qd administered for 21 days in presence of OSI-027 and measured twice weekly relative to control. It counts as functional. The following applies: NCI-H292, 504 h, time 21 day, read-out: TGI. A digest of the protocol:
as §1

Data set [33] has as its system NCI-H292. The data set is described as follows: Antitumor activity against human NCI-H292 cells xenografted in nu/nu CD-1 mouse assessed as maximal tumor regression at 40 mg/kg qd administered for 21 days in presence of OSI-027 and measured twice weekly relative to control. The following applies: time 21 day. It is filed as functional.
The subject of data set [34] is OVCAR-5. The data set is described as follows: Antitumor activity against human OVCAR-5 cells xenografted in nu/nu CD-1 mouse assessed as tumor growth inhibition at 40 mg/kg qd administered for 14 days and measured twice weekly relative to control. As to conditions: OVCAR-5, 336 h, time 14 day, read-out: TGI. It is filed as functional. A digest of the protocol:
as §1

Ephrin type-A receptor 2, sequence (P29317 whole entry): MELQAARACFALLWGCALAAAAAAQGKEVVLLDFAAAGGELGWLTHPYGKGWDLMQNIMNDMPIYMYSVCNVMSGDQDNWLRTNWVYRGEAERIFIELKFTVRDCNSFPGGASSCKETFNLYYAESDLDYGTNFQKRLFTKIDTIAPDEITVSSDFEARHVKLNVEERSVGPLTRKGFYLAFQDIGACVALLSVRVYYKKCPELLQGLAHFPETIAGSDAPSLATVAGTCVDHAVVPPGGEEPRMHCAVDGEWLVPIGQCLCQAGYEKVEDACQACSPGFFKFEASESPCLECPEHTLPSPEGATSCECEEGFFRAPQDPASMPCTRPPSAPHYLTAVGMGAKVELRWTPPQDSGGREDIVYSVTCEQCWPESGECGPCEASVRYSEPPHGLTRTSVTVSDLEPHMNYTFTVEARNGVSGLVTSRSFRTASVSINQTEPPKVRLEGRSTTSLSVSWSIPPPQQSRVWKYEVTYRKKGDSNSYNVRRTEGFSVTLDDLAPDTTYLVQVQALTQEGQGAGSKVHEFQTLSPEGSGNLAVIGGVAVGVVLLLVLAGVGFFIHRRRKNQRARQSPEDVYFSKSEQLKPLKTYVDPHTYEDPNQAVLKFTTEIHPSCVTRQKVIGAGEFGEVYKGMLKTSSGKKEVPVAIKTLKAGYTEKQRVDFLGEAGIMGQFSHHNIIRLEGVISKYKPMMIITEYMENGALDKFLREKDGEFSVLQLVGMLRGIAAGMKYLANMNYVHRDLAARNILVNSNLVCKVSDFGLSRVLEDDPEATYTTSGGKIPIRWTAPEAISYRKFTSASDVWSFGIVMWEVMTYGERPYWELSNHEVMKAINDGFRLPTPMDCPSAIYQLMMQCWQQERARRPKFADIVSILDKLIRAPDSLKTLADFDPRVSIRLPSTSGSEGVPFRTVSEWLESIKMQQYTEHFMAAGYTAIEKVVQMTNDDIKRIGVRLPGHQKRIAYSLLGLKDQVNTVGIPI
Proto-oncogene tyrosine-protein kinase Src, sequence (P12931 2-536 limits assumed): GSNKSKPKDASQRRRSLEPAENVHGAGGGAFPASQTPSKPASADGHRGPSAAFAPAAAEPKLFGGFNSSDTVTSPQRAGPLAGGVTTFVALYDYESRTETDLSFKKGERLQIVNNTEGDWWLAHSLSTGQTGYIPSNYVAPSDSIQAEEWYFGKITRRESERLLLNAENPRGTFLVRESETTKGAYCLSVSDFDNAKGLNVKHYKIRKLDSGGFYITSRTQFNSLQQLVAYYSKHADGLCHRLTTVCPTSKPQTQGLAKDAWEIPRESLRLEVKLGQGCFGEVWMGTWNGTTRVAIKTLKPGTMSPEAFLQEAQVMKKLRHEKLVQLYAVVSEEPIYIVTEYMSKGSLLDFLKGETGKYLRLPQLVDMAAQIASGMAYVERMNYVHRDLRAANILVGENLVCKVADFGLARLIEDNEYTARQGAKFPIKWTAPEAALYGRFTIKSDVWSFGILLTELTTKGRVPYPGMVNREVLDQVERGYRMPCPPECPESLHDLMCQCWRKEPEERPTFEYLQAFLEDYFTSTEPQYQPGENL

For `COc1cccc2cc(-c3nc([C@H]4CC[C@H](C(=O)O)CC4)n4ncnc(N)c34)[nH]c12` [OSI-027], the inhibition in vivo at 50 mg/kg in data set [1] is 55%; in [10], 100%; in data set [19] it was 61%; in [24], 100%. For the same molecule, the IC50 – broadly, the point on the concentration scale where inhibition reaches its midpoint – is 65 nM in data set [2]; above 40 µM in [5]; 22 nM in data set [6]; 1000 nM in data set [8]; above 40 µM in data set [11]; above 40 µM in data set [15]. Besides, the IC50 in [17] was above 20 µM; in data set [21] it was above 30 µM; in data set [26], above 40 µM; in data set [27], 4 nM; in data set [28], 420 nM. The inhibition entry in data set [3], in data set [7], in data set [9], in data set [20] and in data set [23] was “Active” in each case. Moreover, the values for the Activity in data set [4] and in data set [22] were 59% and 38%, respectively. Besides, the result in [12] was Active. Moreover, the inhibition result in data set [13], in [18] and in data set [25] was “Dose-Dependent Effect” each time. The concentration at 290 h in [14] turned out to be 21.3 µM. In [16], this molecule came in with a concentration at 296 h of 14.9 µM.

With `CCN(CC)CCNC(=O)c1c(C)[nH]c(/C=C2\C(=O)Nc3ccc(F)cc32)c1C` [SUNITINIB], the inhibition in vivo at 40 mg/kg in data set [29] amounted to 100%; in data set [30] it was 47%; in data set [32], 100%; in data set [34], 68%. For the same molecule, the Activity is 38% in [31] and 59% in data set [33].
